Data: ChEMBL document CHEMBL4028848, “Discovery of N-{4-[5-(4-Fluorophenyl)-3-methyl-2-methylsulfanyl-3H-imidazol-4-yl]-pyridin-2-yl}-acetamide (CBS-3595), a Dual p38α MAPK/PDE-4 Inhibitor with Activity against TNFα-Related Diseases” (J Med Chem, 2017)
Active and inactive are the calls of the source. No cut-off for these calls is given here.

Columns and labels:
[1] = biological target: Mitogen-activated protein kinase 1 (Homo sapiens) (UniProt P28482); experiment: Inhibition of MAPK2 (unknown origin) at 10 uM
Mitogen-activated protein kinase 1 (Homo sapiens), sequence (P28482 whole entry): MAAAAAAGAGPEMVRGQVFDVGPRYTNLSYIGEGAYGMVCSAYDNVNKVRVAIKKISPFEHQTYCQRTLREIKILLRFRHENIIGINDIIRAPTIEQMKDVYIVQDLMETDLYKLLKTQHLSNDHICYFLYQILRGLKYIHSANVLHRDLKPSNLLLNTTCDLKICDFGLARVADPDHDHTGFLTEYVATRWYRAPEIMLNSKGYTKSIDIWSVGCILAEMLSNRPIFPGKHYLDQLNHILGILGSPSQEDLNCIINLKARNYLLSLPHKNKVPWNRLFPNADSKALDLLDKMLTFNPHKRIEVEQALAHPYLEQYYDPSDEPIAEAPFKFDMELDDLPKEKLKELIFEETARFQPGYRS

Liver [2] = experiment: Drug level in rat liver microsomes treated with CBS-3595 at 10 to 100 uM; format: ADME, microsome
Outline: (§1)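 Test compound incubated at 10, 30 and 100 μM with liver microsomes from rat, Cynomolgus monkey or human, and metabolites monitored.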

[3] = biological target: Mitogen-activated protein kinase 8 (Homo sapiens) (UniProt P45983); experiment: Inhibition of JNK1alpha1 (unknown origin) at 10 uM
Mitogen-activated protein kinase 8 (Homo sapiens), sequence (P45983 whole entry): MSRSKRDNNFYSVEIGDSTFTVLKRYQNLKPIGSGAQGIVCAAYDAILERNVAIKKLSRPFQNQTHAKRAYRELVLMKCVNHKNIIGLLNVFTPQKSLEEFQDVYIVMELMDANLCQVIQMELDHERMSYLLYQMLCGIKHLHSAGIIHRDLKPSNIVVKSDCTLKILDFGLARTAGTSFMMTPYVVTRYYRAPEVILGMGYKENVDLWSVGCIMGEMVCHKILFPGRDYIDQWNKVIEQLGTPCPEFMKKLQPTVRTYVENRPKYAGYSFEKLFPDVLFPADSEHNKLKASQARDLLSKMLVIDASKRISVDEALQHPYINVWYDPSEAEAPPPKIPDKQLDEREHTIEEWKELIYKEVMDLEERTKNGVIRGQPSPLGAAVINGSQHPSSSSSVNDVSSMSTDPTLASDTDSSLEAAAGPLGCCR

[4] = AUC (0 to infinity) in male Sprague-Dawley rat at 30 mg/kg, po by LC-MS/MS analysis; format: ADME, organism-based; set-up: dose 30 mg/kg, time infinity, route oral; conditions: in vivo
Outline: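 Rats of each sex received a single oral dose of 30 mg/kg. Plasma concentration–time profiles of parent were determined separately for females and males.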

Cynomolgus monkey = experiment: Toxicity in cynomolgus monkey assessed as death at 6 to 20 mg/kg followed by after 1 week high dose treatment of 25 mg/kg at 1 week post first dose for 28 days followed by 2 weeks off without dosing; format: organism-based, Macaca fascicularis; conditions: in vivo
Outline: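 Cynomolgus monkeys, 32 in total, 3–5 per group. Dosed for 28 days with vehicle or 6, 12 or 20 mg/kg; the high dose was raised to 25 mg/kg/day after 1 week. Two males and two females from the control and high-dose groups were followed through a further 2-week treatment-free period. Deaths and clinical signs recorded.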

Homo sapiens [5] = experiment: Cmax in human assessed as 4-(4-(4-fluorophenyl)-1-methyl-2-(methylsulfinyl)-1H-imidazol-5-yl)pyridin-2-amine formation at 20 mg, po administered as single dose; format: ADME, organism-based; set-up: dose 20 mg, route oral; conditions: in vivo
Outline: (§2)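 Oral single-dose PK; plasma concentrations of parent and metabolite measured. Dogs: blood sampled 0.25 to 24 h after dosing. Humans: healthy subjects, placebo-controlled single-blind randomized consecutive dosing, plasma sampled predose and 0.25–36 h post dose. 10 mg also given fasting and fed in crossover. Parameters derived from individual concentration–time profiles.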

Rattus norvegicus [6] = experiment: Toxicity in rat assessed as soft feces at 30 to 300 mg/kg, po administered as single dose; format: organism-based; conditions: in vivo
Rattus norvegicus [7] = experiment: Antiarthritic activity in Lewis rat assessed as change in paw volume at 50 mg/kg, po qd administered for 10 days; format: functional, organism-based
Outline: (§3)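 Collagen-induced arthritis in male Lewis rats (5–6 per group). Groups received vehicle, dexamethasone 1 mg/kg, test item 50 mg/kg once daily, or 25 mg/kg twice daily for 10 days. Body weight, arthritic score and paw volume were monitored, and serum COMP was measured at the end.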

[8] = AUC (0 to t) in cynomolgus monkey at 20 mg/kg, po measured on day 1 and 27 post dose by LC-MS/MS analysis; format: ADME, organism-based, Macaca fascicularis; conditions: in vivo
Outline: (§4)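 Within a 4-week oral toxicity study, Cynomolgus monkeys received 6, 12 or 20 mg/kg daily. Blood was sampled from 0.5 to 24 h post dose on days 1 and 27. Tmax, Cmax, T1/2 and AUC0–24 came from individual profiles of parent and metabolite.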

Rattus norvegicus [9] = experiment: Toxicity in rat assessed as effect on central nervous system at 30 to 300 mg/kg, po administered as single dose; format: organism-based; conditions: in vivo
Liver [10] = experiment: Drug metabolism in human liver microsomes assessed as 4-(4-(4-fluorophenyl)-1-methyl-2-(methylsulfinyl)-1H-imidazol-5-yl)pyridin-2-amine formation at 10 to 100 uM; format: ADME, microsome; outline: as §1
[11] = Half life in mongrel dog at 30 mg/kg, po by LC-MS/MS analysis; format: ADME, organism-based, Canis lupus familiaris; conditions: in vivo; outline: as §2
[12] = Cmax in cynomolgus monkey at 20 mg/kg, po measured on day 1 and 27 post dose by LC-MS/MS analysis; format: ADME, organism-based, Macaca fascicularis; set-up: dose 20 mg/kg, route oral; conditions: in vivo; outline: as §4
Homo sapiens [13] = species on record: Homo sapiens; experiment: Inhibition of PDE4 in human U937 cells assessed as [3H]cAMP hydrolysis at 1 uM relative to control; format: cell-based
[14] = Drug metabolism in human primary hepatocytes assessed as CBS-3846 formation at 10 to 100 uM; format: ADME, cell-based, Hepatocyte
Homo sapiens [15] = experiment: Toxicity in human assessed as effect on heart rate at 50 mg, po administered as single dose; format: organism-based; conditions: in vivo
Escherichia coli = experiment: Genotoxicity in Escherichia coli in presence of S9 fraction by Ames test; format: toxicity
Outline: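 Bacterial reverse mutation (Ames) test in S. typhimurium and E. coli strains, run with and without S9 mix.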

Rattus norvegicus [16] = experiment: Toxicity in rat assessed as effect on respiratory rate by measuring increase in peak expiratory flow 300 mg/kg, po administered as single dose; format: organism-based; conditions: in vivo
[17] = Drug excretion in human urine at 10 to 50 mg, po administered as single dose up to 36 hrs; format: ADME, organism-based; conditions: read-out: Drug excretion
Outline: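 Healthy subjects, single oral dose. Urine collected at 0–6, 6–12, 12–24 and 24–36 h post dose and analysed for parent and metabolite. Excreted amount expressed relative to administered dose.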

[18] = Cmax in mongrel dog at 30 mg/kg, po by LC-MS/MS analysis; format: ADME, organism-based, Canis lupus familiaris; set-up: dose 30 mg/kg, route oral; conditions: in vivo; outline: as §2
[19] = AUC (0 to infinity) in mongrel dog at 30 mg/kg, po by LC-MS/MS analysis; format: ADME, organism-based, Canis lupus familiaris; set-up: dose 30 mg/kg, time infinity, route oral; conditions: in vivo
Outline: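 Two mongrel dogs received a single oral dose of 30 mg/kg. Blood was sampled from 0.25 to 24 h and plasma parent concentrations were determined.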

[20] = Tmax in cynomolgus monkey at 20 mg/kg, po measured on day 1 and 27 post dose by LC-MS/MS analysis; format: ADME, organism-based, Macaca fascicularis; conditions: in vivo
Lymphocyte = experiment: Clastogenicity in human lymphocytes in absence of S9 fraction by microneucleus test; format: toxicity, cell-based
Outline: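 Cytogenetic clastogenicity assay in cultured human lymphocytes, run with and without S9 mix.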

Mus musculus = experiment: Antiarthritic activity in human TNF transgenic mouse model assessed as reduction in synovitis at 20 to 50 mg/kg/day, po for 10 weeks; format: functional, organism-based
Outline: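 Heterozygous human TNF transgenic mice (8 per group) were dosed orally for ten weeks with 20 or 50 mg/kg/day as a methylcellulose suspension, alongside vehicle and infliximab i.p. controls. Joint swelling and grip strength were scored weekly, and hind paws were examined histologically at the end.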

Rattus norvegicus [21] = experiment: Antiarthritic activity in Lewis rat assessed as collagen oligomeric matrix protein level in serum at 25 mg/kg, po bid administered for 10 days (Rbv = 0.17 +/- 0.02 U/l); format: functional; outline: as §3
Rattus norvegicus [22] = experiment: Toxicity in Sprague-Dawley rat assessed as increase in piloerection at 150 mg/kg, po administered via gavage for daily 28 days followed by 2 weeks off without dosing; format: organism-based; conditions: in vivo
Rattus norvegicus [23] = experiment: Antiarthritic activity in Lewis rat assessed as collagen oligomeric matrix protein level in serum at 50 mg/kg, po qd administered for 10 days (Rbv = 0.17 +/- 0.02 U/l); format: functional; outline: as §3
Saccharomyces cerevisiae = experiment: Inhibition of yeast CK1 at 10 uM relative to control
[24] = biological target: Dual specificity mitogen-activated protein kinase kinase 4 (Homo sapiens) (UniProt P45985); experiment: Inhibition of MKK4 (unknown origin) at 10 uM relative to control
Dual specificity mitogen-activated protein kinase kinase 4 (Homo sapiens), sequence (P45985 whole entry): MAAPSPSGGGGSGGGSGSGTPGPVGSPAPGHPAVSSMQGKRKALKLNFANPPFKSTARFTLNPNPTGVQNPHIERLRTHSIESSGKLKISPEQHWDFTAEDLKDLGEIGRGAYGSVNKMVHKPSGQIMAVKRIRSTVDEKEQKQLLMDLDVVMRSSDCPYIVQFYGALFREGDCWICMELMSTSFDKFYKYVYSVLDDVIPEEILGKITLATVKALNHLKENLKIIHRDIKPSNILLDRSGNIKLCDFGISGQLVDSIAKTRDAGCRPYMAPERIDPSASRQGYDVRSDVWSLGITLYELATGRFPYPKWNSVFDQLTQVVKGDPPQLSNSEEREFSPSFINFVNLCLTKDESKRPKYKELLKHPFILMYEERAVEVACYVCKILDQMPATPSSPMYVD

[25] = biological target: Voltage-gated inwardly rectifying potassium channel KCNH2 (Homo sapiens, UniProt Q12809); experiment: Inhibition of human ERG expressed in HEK293 cells by patch clamp method; format: cell-based
Voltage-gated inwardly rectifying potassium channel KCNH2, sequence (Q12809 whole entry): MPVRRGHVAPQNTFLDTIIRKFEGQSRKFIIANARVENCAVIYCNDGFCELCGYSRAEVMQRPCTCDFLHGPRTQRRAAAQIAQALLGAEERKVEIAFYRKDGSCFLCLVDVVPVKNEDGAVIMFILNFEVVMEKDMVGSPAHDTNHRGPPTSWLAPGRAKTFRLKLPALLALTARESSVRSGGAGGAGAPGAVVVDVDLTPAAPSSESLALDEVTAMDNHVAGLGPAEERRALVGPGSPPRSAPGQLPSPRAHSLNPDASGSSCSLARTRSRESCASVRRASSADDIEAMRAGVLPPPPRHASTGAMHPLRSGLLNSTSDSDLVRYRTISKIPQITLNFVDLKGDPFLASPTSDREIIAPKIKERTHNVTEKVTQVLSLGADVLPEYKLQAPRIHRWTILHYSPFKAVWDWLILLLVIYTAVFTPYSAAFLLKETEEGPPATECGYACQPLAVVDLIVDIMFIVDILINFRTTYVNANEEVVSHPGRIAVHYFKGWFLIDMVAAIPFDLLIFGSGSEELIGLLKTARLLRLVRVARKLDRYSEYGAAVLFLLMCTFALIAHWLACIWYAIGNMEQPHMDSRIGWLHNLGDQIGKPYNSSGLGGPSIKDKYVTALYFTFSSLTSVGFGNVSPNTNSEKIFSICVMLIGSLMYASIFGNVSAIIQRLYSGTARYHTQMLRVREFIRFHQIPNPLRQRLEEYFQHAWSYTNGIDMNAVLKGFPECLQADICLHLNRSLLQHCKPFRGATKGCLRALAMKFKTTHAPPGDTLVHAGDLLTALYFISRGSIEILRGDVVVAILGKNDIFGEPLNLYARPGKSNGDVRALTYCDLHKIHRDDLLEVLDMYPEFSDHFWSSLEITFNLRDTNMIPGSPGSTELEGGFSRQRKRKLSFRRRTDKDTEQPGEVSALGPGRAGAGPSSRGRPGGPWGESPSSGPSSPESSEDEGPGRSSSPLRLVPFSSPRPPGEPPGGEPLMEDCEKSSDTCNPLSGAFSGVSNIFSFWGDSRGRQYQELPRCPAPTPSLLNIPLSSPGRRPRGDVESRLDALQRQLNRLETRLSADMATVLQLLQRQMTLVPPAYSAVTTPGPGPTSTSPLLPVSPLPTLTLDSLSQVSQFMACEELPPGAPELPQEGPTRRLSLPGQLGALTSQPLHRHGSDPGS

[26] = Drug metabolism in cynomolgus monkey liver microsomes assessed as 4-(4-(4-fluorophenyl)-1-methyl-2-(methylsulfonyl)-1H-imidazol-5-yl)pyridin-2-amine formation at 10 to 100 uM; format: ADME, Macaca fascicularis, microsome; outline: as §1
[27] = Cmax in male Sprague-Dawley rat at 30 mg/kg, po by LC-MS/MS analysis; format: ADME, organism-based; set-up: dose 30 mg/kg, route oral; conditions: in vivo

With `Cn1c([S+](C)[O-])nc(-c2ccc(F)cc2)c1-c1ccnc(N)c1` (configuration not stated) the inhibition [1] was “inactive”, the Drug metabolism (Liver [2]) was “Metabolite_Detected” and the inhibition [3] was “inactive”.

In the case of `CC(=O)Nc1cc(-c2c(-c3ccc(F)cc3)nc([S+](C)[O-])n2C)ccn1` (configuration not stated), the AUC(0-inf) [4] is reported as 29.8 µM·h, the Activity (Cynomolgus monkey) is reported as “Non-Toxic” and the Cmax (Homo sapiens [5]) is reported as 0.309 µM. For the same compound, the Activity (Rattus norvegicus [6]) was “Toxic”, the Activity (Rattus norvegicus [7]) was “inactive” and the AUC(0-t) [8] was 79.6 µM·h. The Activity (Rattus norvegicus [9]) was “Non-Toxic”, the Drug metabolism (Liver [10]) was “Metabolite_Detected” and the half-life [11] was 3.85 h. The Cmax [12] was 8.4 µM, the inhibition (Homo sapiens [13]) was 73% and the Drug metabolism [14] was “Metabolite_Detected”. For the same compound, the Activity (Homo sapiens [15]) was “Non-Toxic”, the Activity (Escherichia coli) was “Non-Toxic” and the Activity (Rattus norvegicus [16]) was “Toxic”. It also gave a dose excreted at 36 h [17] of 6%, a Cmax [18] of 14.3 µM and an AUC(0-inf) [19] of 96.8 µM·h. The Tmax [20] was 4 h, the Activity (Lymphocyte) was “Non-Toxic” and the Activity (Mus musculus) was “Active”. The Activity (Rattus norvegicus [21]) was 0.08 U/L, the Activity (Rattus norvegicus [22]) was “Toxic” and the Activity (Rattus norvegicus [23]) was 0.08 U/L. For the same compound, the inhibition (Saccharomyces cerevisiae) was 97%, the inhibition [24] was 37% and the IC50 [25] was 213 µM. The Drug metabolism [26] was “Metabolite_Detected” and the Cmax [27] was 3.4 µM.
